# In ChEMBL document CHEMBL1123591, “Synthetic analogues of tetrahydrobiopterin with cofactor activity for aromatic amino acid hydroxylases” (1987):
# “And” between values parts separate entries of the source, which are not always exact repeats. Identical values can stand only once.
# B1: Tyrosine 3-monooxygenase (Bos taurus), P17289 (protein)
# chain: MPTPNAASPQAKGFRRAVSELDAKQAEAIMSPRFVGRRQSLIQDARKEREKAEAAASSSESAEAAAWLERDGEAVLTLLFALPPTRPPALTRAIKVFETFEAHLHHLETRPAQPLRAGSPPLECFVRCEVPGPVVPALLSALRRVAEDVRAAGESKVLWFPRKVSELDKCHHLVTKFDPDLDLDHPGFSDQAYRQRRKLIAEIAFQYKQGDPIPHVEYTAEETATWKEVYSTLRGLYPTHACREHLEAFELLERFCGYREDRIPQLEDVSRFLKERTGFQLRPAAGLLSARDFLASLAFRVFQCTQYIRHASSPMHSPEPECCHELLGHVPMLADRTFAQFSQDIGLASLGVSDEEIEKLSTLYWFTVEFGLCKQNGEVKAYGAGLLSSYGELLHSLSEEPEIRAFDPDAAAVQPYQDQTYQPVYFVSESFSDAKDKLRSYASRIQRPFSVKFDPYTLAIDVLDSPHAIRHALDGVQDEMQALAHALNAIS
# B2: Tryptophan 5-hydroxylase 1 (Rattus norvegicus), P09810 (protein)
# chain: MIEDNKENKDHSSERGRVTLIFSLKNEVGGLIKALKIFQENHVNLLHIESRKSKRRNSEFEIFVDCDINREQLNDIFPLLKSHTTVLSVDSPDQLPEKEDVMETVPWFPKKISDLDFCANRVLLYGSELDADHPGFKDNVYRRRRKYFAELAMNYKHGDPIPKIEFTEEEIKTWGTIFRELNKLYPTHACREYLRNLPLLSKYCGYREDNVPQLEDVSNFLKERTGFSIRPVAGYLSPRDFLSGLAFRVFHCTQYVRHSSDPLYTPEPDTCHELLGHVPLLAEPSFAQFSQEIGLASLGASEETVQKLATCYFFTVEFGLCKQDGQLRVFGAGLLSSISELRHALSGHAKVKPFDPKVACKQECLITSFQDVYFVSESFEDAKEKMREFAKTVKRPFGVKYNPYTQSIQVLRDSKSITSAMNELRHDLDVVNDALARVSRWPSV
# B3: Phenylalanine-4-hydroxylase (Rattus norvegicus), P04176 (protein)
# chain: MAAVVLENGVLSRKLSDFGQETSYIEDNSNQNGAISLIFSLKEEVGALAKVLRLFEENDINLTHIESRPSRLNKDEYEFFTYLDKRTKPVLGSIIKSLRNDIGATVHELSRDKEKNTVPWFPRTIQELDRFANQILSYGAELDADHPGFKDPVYRARRKQFADIAYNYRHGQPIPRVEYTEEEKQTWGTVFRTLKALYKTHACYEHNHIFPLLEKYCGFREDNIPQLEDVSQFLQTCTGFRLRPVAGLLSSRDFLGGLAFRVFHCTQYIRHGSKPMYTPEPDICHELLGHVPLFSDRSFAQFSQEIGLASLGAPDEYIEKLATIYWFTVEFGLCKEGDSIKAYGAGLLSSFGELQYCLSDKPKLLPLELEKTACQEYSVTEFQPLYYVAESFSDAKEKVRTFAATIPRPFSVRYDPYTQRVEVLDNTQQLKILADSINSEVGILCNALQKIKS
# Tests used:
# [1] = substrate: CC(C)(C)OCC1CNc2nc(N)nc(O)c2N1; experiment: (§1) Tyrosine hydroxylase (isolated from bovine adrenal medulla) cofactor activity
# How it was run: (§2)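 Tyrosine hydroxylase was purified from bovine adrenal medulla by partial trypsin digestion, giving a model of the high-affinity form, then ammonium sulfate fractionation. Activity was measured as release of ³H₂O from L-(3,5-³H)tyrosine, with velocities expressed relative to tetrahydrobiopterin.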
# [2] = substrate: CC(C)COCC1CNc2nc(N)nc(O)c2N1; experiment: as §1; how it was run: as §2
# [3] = substrate: CC(C)OCC1CNc2nc(N)nc(O)c2N1; experiment: as §1; how it was run: as §2
# [4] = substrate: CC1(C)CNc2nc(N)nc(O)c2N1; experiment: as §1; how it was run: as §2
# [5] = substrate: CC1CNc2nc(N)[nH]c(=O)c2N1; experiment: as §1; how it was run: as §2
# [6] = substrate: CCCCCCCCOCC1CNc2nc(N)nc(O)c2N1; experiment: as §1; how it was run: as §2
# [7] = substrate: CCCCCOCC1CNc2nc(N)nc(O)c2N1; experiment: as §1; how it was run: as §2
# [8] = substrate: CCCOCC1CNc2nc(N)nc(O)c2N1; experiment: as §1; how it was run: as §2
# [9] = substrate: CCOCC1CNc2nc(N)nc(O)c2N1; experiment: as §1; how it was run: as §2
# [10] = substrate: COCC1CNc2nc(N)nc(O)c2N1; experiment: as §1; how it was run: as §2
# [11] = substrate: COCCOCC1CNc2nc(N)nc(O)c2N1; experiment: as §1; how it was run: as §2
# [12] = biological target: Tyrosine hydroxylase (Bos taurus); experiment: Tested in isolated enzyme assay for its cofactor activity against tyrosine hydroxylase (isolated from bovine adrenal medulla) expressed as Michaelis-Menten constant
# [13] = compound: CC1CNc2nc(N)[nH]c(=O)c2N1; experiment: Tested in isolated enzyme assay for its cofactor activity against tryptophan hydroxylase (isolated from rat brain stem) expressed as Michaelis-Menten constant (calculated in the presence of platinum catalyst)
# [14] = substrate: CC(C)OCC1CNc2nc(N)nc(O)c2N1; experiment: (§3) Tested in isolated enzyme assay for its cofactor activity against tryptophan hydroxylase (isolated from rat brain stem) expressed as Michaelis-Menten constant
# How it was run: (§4)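 The tryptophan hydroxylase source was a desalted 40000g supernatant of rat brain stem, with velocities expressed relative to tetrahydrobiopterin.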
# [15] = substrate: CC(O)C(O)C1CNc2nc(N)nc(O)c2N1; experiment: as §3; how it was run: as §4
# [16] = substrate: CCCCCCCCOCC1CNc2nc(N)nc(O)c2N1; experiment: as §3; how it was run: as §4
# [17] = substrate: CCCCOCC1CNc2nc(N)nc(O)c2N1; experiment: as §3; how it was run: as §4
# [18] = substrate: CCCOCC1CNc2nc(N)nc(O)c2N1; experiment: as §3; how it was run: as §4
# [19] = substrate: CCOCC1CNc2nc(N)nc(O)c2N1; experiment: as §3; how it was run: as §4
# [20] = substrate: COCC1CNc2nc(N)nc(O)c2N1; experiment: as §3; how it was run: as §4
# [21] = substrate: CC(C)OCC1CNc2nc(N)nc(O)c2N1; experiment: (§5) Tested in isolated enzyme assay for its cofactor activity against phenylalanine hydroxylase (isolated from rat liver) expressed as Michaelis-Menten constant
# How it was run: (§6)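 Phenylalanine hydroxylase was isolated from rat liver and purified on phenyl-Sepharose. Tyrosine formed was quantified by liquid chromatography with fluorescence detection, and velocities were expressed relative to tetrahydrobiopterin.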
# [22] = substrate: CC(O)C(O)C1CNc2nc(N)nc(O)c2N1; experiment: as §5; how it was run: as §6
# [23] = substrate: CC1(C)CNc2nc(N)nc(O)c2N1; experiment: as §5; how it was run: as §6
# [24] = substrate: CC1CNc2nc(N)[nH]c(=O)c2N1; experiment: as §5; how it was run: as §6
# [25] = substrate: CCCCCCCCOCC1CNc2nc(N)nc(O)c2N1; experiment: as §5; how it was run: as §6
# [26] = substrate: CCCCOCC1CNc2nc(N)nc(O)c2N1; experiment: as §5; how it was run: as §6
# [27] = substrate: CCCOCC1CNc2nc(N)nc(O)c2N1; experiment: as §5; how it was run: as §6
# [28] = substrate: CCOCC1CNc2nc(N)nc(O)c2N1; experiment: as §5; how it was run: as §6
# [29] = substrate: COCC1CNc2nc(N)nc(O)c2N1; experiment: as §5; how it was run: as §6
# [30] = substrate: COCCOCC1CNc2nc(N)nc(O)c2N1; experiment: as §5; how it was run: as §6
protein,measurement,setting,value
B1,Km,[1],120 µM
same,Km,[2],80 µM
same,Km,[3],45 µM and 55 µM
same,Km,[4],77 µM and 105 µM
same,Km,[5],133 µM and 51 µM
same,Km,[6],44 µM
same,Km,[7],65 µM
same,Km,[8],28 µM and 22 µM
same,Km,[9],52 µM and 23 µM
same,Km,[10],84 µM
same,Km,[11],200 µM
same,Km,[12],22 µM
B2,Km,[13],355 µM
same,Km,[14],129 µM
same,Km,[15],49 µM
same,Km,[16],11 µM
same,Km,[17],84 µM
same,Km,[18],92 µM
same,Km,[19],44 µM
same,Km,[20],33 µM
B3,Km,[21],9 µM
same,Km,[22],5.5 µM
same,Km,[23],29 µM
same,Km,[24],21 µM
same,Km,[25],1 µM
same,Km,[26],21 µM
same,Km,[27],16 µM
same,Km,[28],21 µM
same,Km,[29],17 µM
same,Km,[30],65 µM
